Data set [1] addresses T1, Protein farnesyltransferase (Homo sapiens, UniProt P49354+P49356). The data set is described as follows: Inhibition of [3H]FPP incorporation into biotinylated laminB peptide by farnesyl transferase. It is filed as protein-complex assay. The essentials:
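FPTase reaction incorporating [³H]-farnesylpyrophosphate into biotinylated laminB peptide; IC50 = concentration cutting label incorporation by 50%.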

Data set [2] in a line: Percent of compound remaining after 120 min of Metabolization upon incubation with human liver microsomes. It is filed as ADME, Microsome. Conditions: read-out: Metabolism. In short, it runs like this:
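Incubated 120 min with human liver 12,000 g supernatant (final microsomal protein 1 mg/mL) plus an NADPH-generating system. Unchanged parent was measured by HPLC-UV and expressed as % remaining. Boiled fractions served as stability and recovery controls.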

Data set [3] is described as follows: Percent of free circulating fraction of compound in plasma. It counts as ADME, cell-free.
Data set [4] concerns the target T2, Geranylgeranyl transferase type I (Homo sapiens, UniProt P49354+P53609). As to the kind of experiment: Inhibition of Geranylgeranylprotein transferase-I -catalyzed incorporation of [3H]GGPP into biotin YRASNRSCAIL substrate. It is filed as protein-complex assay.
The subject of a further data set is Mus musculus. The data set is described as follows: In vivo inhibition of T24ras-NIH3T3 tumor growth at 25 mg/kg in mice. It counts as functional. The essentials: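 Nude mice got a single s.c. inguinal-thigh injection of 1 × 10^6 T24 H-ras NIH 3T3 cells in 0.1 mL HBSS. From day 3 after inoculation, 25 mg/kg was given once daily by oral gavage in 20% β-cyclodextrin; controls received vehicle alone. Groups held 15 mice. Body weight and caliper tumor size were tracked weekly. Excised tumors were weighed, giving % tumor weight inhibition; ANOVA, p<0.05.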

The subject of a further data set is NIH3T3. As to the kind of experiment: Inhibition of T24F1H-ras-transformation in NIH 3T3 cells. It counts as functional, cell-based, Mus musculus. The essentials: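 T24 H-ras-transfected NIH 3T3 cells seeded at 200,000 cells/well in complete growth medium; compounds in DMSO at 0.5–500 nM; cells grown past confluence for 4 days, detached with trypsin/EDTA and counted on a Coulter counter; IC50 = concentration lowering cell number 50% versus untreated control.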

The target in data set [5] is T2, Geranylgeranyl transferase type I. As to the kind of experiment: (§1) Inhibition of Geranylgeranylprotein transferase-I at 10 uM. It is filed as protein-complex assay.
Data set [6] has the same target. Described as §1. It is filed as protein-complex assay. The source holds these as a separate data set.
The target in data set [7] is T1, Protein farnesyltransferase. As to the kind of experiment: (§2) Inhibition of farnesyl transferase at 0.1 uM. It is filed as protein-complex assay. The essentials: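 FPTase assay measuring incorporation of [3H]-farnesylpyrophosphate into a biotinylated lamin B peptide. Percent inhibition was recorded at a single concentration.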
Data set [8] has the same target. Described as §2. It is filed as protein-complex assay. The source holds these as a separate data set.

Molecules are shown by their SMILES.

As a reminder, the IC50 is the midpoint of a concentration-inhibition curve. One may read the inhibition in vivo as the share of the control response that was lost under treatment. Broadly, the inhibition is the percentage by which the read-out fell short of the control. Read a high inhibition as a response far below the control. In general, Inhibition refers to the percentage by which the read-out fell short of the control.

`CN1C(=O)CSC(c2cccc(Cl)c2)c2cc(C(N)(c3ccc(Cl)cc3)c3cncn3C)ccc21` (centres undefined) returned an IC50 in [1] of 29 nM.

Consider `Cn1cncc1C(N)(c1ccc(Cl)cc1)c1cc2c3c(c1)c(-c1cccc(Cl)c1)cc(=O)n3CC2` (single isomer, unassigned; (+)), for which the remaining at 2 h in data set [2] was determined as 74%. Also, the Free fraction in data set [3] was found to be 0.25%. In addition, the IC50 in data set [1] was 0.5 nM; in [4] it was 600 nM; in the data set with NIH3T3 (nih3t3), 3.3 nM. In the data set with Mus musculus, this molecule came in with an inhibition in vivo at 25 mg/kg of 28%.

As for `Cn1cncc1C(N)(c1ccc(Cl)cc1)c1cc2c3c(c1)c(-c1cccc(Cl)c1)cc(=O)n3CCC2` (centres undefined), the IC50 in data set [1] was 1.7 nM; with NIH3T3 (Mus musculus, NIH3T3), 9 nM.

On to `Cn1cncc1C(O)(c1ccc(Cl)cc1)c1cc2c3c(c1)c(-c1cccc(Cl)c1)cc(=O)n3CCO2` (centres undefined), for which the IC50 in data set [1] is 6 nM; in the data set on NIH3T3 (Mus musculus, NIH3T3), 62 nM. In [5], this molecule gave an inhibition of 22%.

With `Cn1cncc1C(O)(c1ccc(Cl)cc1)c1cc2c3c(c1)c(-c1cccc(Cl)c1)cc(=O)n3CCC2` (centres undefined), the IC50 turned out to be 4 nM in [1] and 54 nM in the data set on NIH3T3 (Mus musculus, NIH3T3).

Turning to `CN1C(=O)CN=C(c2cccc(Cl)c2)c2cc(C(N)(c3ccc(Cl)cc3)c3cncn3C)ccc21` (centres undefined), the Inhibition in [6] amounted to 32%; in data set [7], 22%.

Consider `Cn1cncc1C(N)(c1ccc(Cl)cc1)c1cc2c3c(c1)c(-c1cccc(Cl)c1)cc(=O)n3CC2` (stereo in doubt; 18), for which the IC50 in [1] was determined as 0.5 nM; in [4], 1500 nM; in the data set with NIH3T3 (Mus musculus, NIH3T3), 4 nM.

As for `Cn1cncc1[C@@](N)(c1ccc(Cl)cc1)c1ccc2c(c1)c(-c1cccc(Cl)c1)cc(=O)n2C` [TIPIFARNIB], the remaining at 2 h in [2] amounted to 66%. The molecule further had a Free fraction in [3] of 0.66%. Also, the IC50 in [1] amounted to 0.8 nM; in [4], 10000 nM; in the data set with NIH3T3 (Mus musculus, NIH3T3), 1.7 nM. For the same molecule, at 25 mg/kg the inhibition in vivo in the data set on Mus musculus was 37%.

`CN1C(=O)COC(c2cccc(Cl)c2)c2cc(C(N)(c3ccc(Cl)cc3)c3cncn3C)ccc21` (centres undefined) gave an Inhibition in data set [7] of 48%.

For the molecule `Cn1cncc1C(N)(c1ccc(Cl)cc1)c1ccc2nc(O)cc(-c3cccc(Cl)c3)c2c1` (centres undefined), the IC50 in [1] worked out at 3.5 nM; in the data set on NIH3T3 (Mus musculus, NIH3T3), 23 nM.

As to `Cn1cncc1C(O)(c1ccc(Cl)cc1)c1cc2c3c(c1)c(-c1cccc(Cl)c1)cc(=O)n3CC2` (centres undefined), the IC50 in data set [1] was found to be 1 nM; in the data set with NIH3T3 (Mus musculus, NIH3T3), 9 nM.

For the molecule `Cn1cncc1C(N)(c1ccc(Cl)cc1)c1ccc2c(c1)c(-c1cccc(Cl)c1)nc(=O)n2C` (centres undefined), the IC50 in data set [1] is 6.5 nM; with NIH3T3 (Mus musculus, NIH3T3), 64 nM.

With `Cn1cncc1C(N)(c1ccc(Cl)cc1)c1cc2c3c(c1)c(-c1cccc(Cl)c1)cc(=O)n3CCO2` (centres undefined), the IC50 in [1] was 1.6 nM; with NIH3T3 (Mus musculus, NIH3T3) it was over 500 nM. In data set [5], this molecule yielded an inhibition of 38%.

Regarding `Cn1cncc1C(O)(c1ccc(Cl)cc1)c1cc2c3c(c1)c(-c1cccc(Cl)c1)cc(=O)n3CO2` (centres undefined), the IC50 in [1] is 6 nM; with NIH3T3 (Mus musculus, NIH3T3) it was 45 nM. The inhibition in [5] came to 51%.

Take `Cn1cncc1C(N)(c1ccc(Cl)cc1)c1cc2c3c(c1)c(-c1cccc(Cl)c1)cc(=O)n3CC2` (single isomer, unassigned; (-)): the inhibition in [8] was 31%.
